Activity calls are given as the source filed them. No cut-off for these calls is given here.
Key:
SK-BR-3 = experiment: In vitro inhibition of p185 erbB-2 oncoprotein in human breast cancer SK-BR-3 cells; format: functional, cell-based
Summary of the method: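 Cellular assay with read-out as depletion of p185 erbB-2 protein after drug treatment of the cells. This depletion tracks inhibition of p185 autophosphorylation.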

Mus musculus [1] = experiment: In vivo inhibition of p185 phosphotyrosine in nu/nu nude mice bearing Fisher rat embryo cells transfected with human erbB-2 (inactive); format: functional, organism-based
Mus musculus [2] = experiment: In vivo inhibition of p185 phosphotyrosine in nu/nu nude mice bearing Fisher rat embryo cells transfected with human erbB-2; format: functional; set-up: concentration or dose not given beside the values

Compound	IC50 (SK-BR-3)	inhibition (Mus musculus [1])	Inhibition (Mus musculus [2])
CO[C@H]1/C=C\C=C(/C)C(=O)N(CC(=O)c2ccc([N+](=O)[O-])cc2)C2=CC(=O)C(N)=C(C[C@@H](C)C[C@H](OC)[C@H](O)[C@@H](C)/C=C(\C)[C@@H]1OC(N)=O)C2=O	90 nM	–	–
CO[C@H]1/C=C\C=C(/C)C(=O)NC2=CC(=O)C(N3CCC3)=C(C[C@@H](C)C[C@H](OC)[C@H](OC(=O)NS(=O)(=O)N3CCN(C)CC3)[C@@H](C)/C=C(\C)[C@@H]1OC(N)=O)C2=O	190 nM	inactive	–
C=CCNC1=C2C[C@@H](C)C[C@H](OC)[C@H](O)[C@@H](C)/C=C(\C)[C@H](OC(=O)CN)[C@@H](OC)/C=C\C=C(/C)C(=O)NC(=CC1=O)C2=O	> 3300 nM	–	–
CO[C@H]1/C=C\C=C(/C)C(=O)NC2=CC(=O)C(N3CCC3)=C(C[C@@H](C)C[C@H](OC)[C@H](O)[C@@H](C)/C=C(\C)[C@@H]1OC(N)=O)C2=O	–	–	61%
CNC1=C2C[C@@H](C)C[C@H](OC)C(=O)[C@@H](C)/C=C(\C)[C@H](OC(N)=O)[C@@H](OC)/C=C\C=C(/C)C(=O)NC(=CC1=O)C2=O	34 nM	inactive	–
CO[C@H]1/C=C\C=C(/C)C(=O)NC2=CC(=O)C(NC(C)C)=C(C[C@@H](C)C[C@H](OC)[C@H](O)[C@@H](C)/C=C(\C)[C@@H]1OC(N)=O)C2=O	–	–	87%
CO[C@H]1/C=C\C=C(/C)C(=O)N(CC(=O)c2ccc3ccccc3c2)C2=CC(=O)C(N)=C(C[C@@H](C)C[C@H](OC)[C@H](O)[C@@H](C)/C=C(\C)[C@@H]1OC(N)=O)C2=O	200 nM	inactive	–
CO[C@H]1/C=C\C=C(/C)C(=O)NC2=CC(=O)C(N3CCC3)=C(C[C@@H](C)C[C@H](OC)[C@H](O)[C@@H](C)/C=C(\C)[C@@H]1NC(N)=O)C2=O	2600 nM	–	–
C=CCNC1=C2C[C@@H](C)C[C@H](OC)[C@H](OC(=O)NS(=O)(=O)N3CCC3)[C@@H](C)/C=C(\C)[C@H](OC(N)=O)[C@@H](OC)/C=C\C=C(/C)C(=O)NC(=CC1=O)C2=O	800 nM	–	–
CO[C@H]1C[C@H](C)CC2=C(N3CCC3)C(=O)C=C(NC(=O)/C(C)=C/C=C\[C@H](OC)[C@@H](OC(N)=O)/C(C)=C/[C@H](C)C1=O)C2=O	34 nM	inactive	–
CO[C@H]1/C=C\C=C(/C)C(=O)NC2=CC(=O)C(N3CCC3)=C(C[C@@H](C)C[C@H](OC)[C@H](OC(=O)NS(=O)(=O)NC(C)C)[C@@H](C)/C=C(\C)[C@@H]1OC(N)=O)C2=O	140 nM	inactive	–
CNC1=C2C[C@@H](C)C[C@H](OC)[C@H](O)[C@@H](C)/C=C(\C)[C@H](OC(N)=O)[C@@H](OC)/C=C\C=C(/C)C(=O)NC(=CC1=O)C2=O	–	–	18%
CO[C@H]1/C=C\C=C(/C)C(=O)NC2=CC(=O)C(NC3CC3)=C(C[C@@H](C)C[C@H](OC)[C@@H](F)[C@@H](C)/C=C(\C)[C@@H]1OC(N)=O)C2=O	500 nM	–	–
CNC1=C2C[C@@H](C)C[C@H](OC)[C@H](NCc3ccccc3)[C@@H](C)/C=C(\C)[C@H](OC(N)=O)[C@@H](OC)/C=C\C=C(/C)C(=O)NC(=CC1=O)C2=O	850 nM	–	–
COc1ccc(C(=O)CN2C(=O)/C(C)=C/C=C\[C@H](OC)[C@@H](OC(N)=O)/C(C)=C/[C@H](C)[C@@H](O)[C@@H](OC)C[C@H](C)CC3=C(N)C(=O)C=C2C3=O)cc1	1200 nM	–	–
C=CCNC1=C2C[C@@H](C)C[C@H](OC)[C@H](O)[C@@H](C)/C=C(\C)[C@H](OC(=O)NCC)[C@@H](OC)/C=C\C=C(/C)C(=O)NC(=CC1=O)C2=O	> 3300 nM	–	–
CO[C@H]1/C=C\C=C(/C)C(=O)N(CC(=O)c2ccc(N=[N+]=[N-])cc2)C2=CC(=O)C(N3CCC3)=C(C[C@@H](C)C[C@H](OC)[C@H](O)[C@@H](C)/C=C(\C)[C@@H]1OC(N)=O)C2=O	1900 nM	–	–
CO[C@H]1/C=C\C=C(/C)C(=O)NC2=CC(=O)C(N3CCC3)=C(C[C@@H](C)C[C@H](OC)[C@@H](F)[C@@H](C)/C=C(\C)[C@@H]1OC(N)=O)C2=O	170 nM	inactive	–
CO[C@H]1C[C@H](C)CC2=C(NC(C)C)C(=O)C=C(NC(=O)/C(C)=C/C=C\[C@H](OC)[C@@H](OC(N)=O)/C(C)=C/[C@H](C)/C1=N/O)C2=O	270 nM	–	–
C=CCNC1=C2C[C@@H](C)C[C@H](OC)[C@H](O)[C@@H](C)/C=C(\C)[C@H](OC(N)=O)[C@@H](OC)/C=C\C=C(/C)C(=O)NC(=CC1=O)C2=O [TANESPIMYCIN]	–	–	56%
CO[C@H]1/C=C\C=C(/C)C(=O)NC2=CC(=O)C(N3CCC3)=C(C[C@@H](C)C[C@H](OC)[C@H](OC(N)=O)[C@@H](C)/C=C(\C)[C@@H]1OC(N)=O)C2=O	50 nM	inactive	–
CO[C@H]1/C=C\C=C(/C)C(=O)N(CC(=O)c2ccc(Cl)c(Cl)c2)C2=CC(=O)C(N)=C(C[C@@H](C)C[C@H](OC)[C@H](O)[C@@H](C)/C=C(\C)[C@@H]1OC(N)=O)C2=O	80 nM	inactive	–

Compound	IC50 (SK-BR-3)	inhibition (Mus musculus [1])	Inhibition (Mus musculus [2])
CO[C@H]1/C=C\C=C(/C)C(=O)N(CC(=O)c2ccc(N=[N+]=[N-])c(I)c2)C2=CC(=O)C(N)=C(C[C@@H](C)C[C@H](OC)[C@H](O)[C@@H](C)/C=C(\C)[C@@H]1OC(N)=O)C2=O	140 nM	–	–
C=CCNC1=C2C[C@@H](C)C[C@H](OC)[C@H](OC(=O)NS(=O)(=O)N3CN(C)C3)[C@@H](C)/C=C(\C)[C@H](OC(N)=O)[C@@H](OC)/C=C\C=C(/C)C(=O)NC(=CC1=O)C2=O	> 2500 nM	–	–
C=CCNC1=C2C[C@@H](C)C[C@H](OC)C(=O)[C@@H](C)/C=C(\C)[C@H](OC(N)=O)[C@@H](OC)/C=C\C=C(/C)C(=O)NC(=CC1=O)C2=O	220 nM	–	–
CO[C@H]1/C=C\C=C(/C)C(=O)N(CC(=O)c2cccc3ccccc23)C2=CC(=O)C(N)=C(C[C@@H](C)C[C@H](OC)[C@H](O)[C@@H](C)/C=C(\C)[C@@H]1OC(N)=O)C2=O	70 nM	inactive	–
CO[C@H]1/C=C\C=C(/C)C(=O)NC2=CC(=O)C(N)=C(C[C@@H](C)C[C@H](OC)[C@H](O)[C@@H](C)/C=C(\C)[C@@H]1O)C2=O	> 3900 nM	–	–
CO[C@H]1/C=C\C=C(/C)C(=O)NC2=CC(=O)C(NC3CCC3)=C(C[C@@H](C)C[C@H](OC)[C@H](O)[C@@H](C)/C=C(\C)C1=O)C2=O	> 3700 nM	–	–
COc1ccccc1C(=O)CN1C(=O)/C(C)=C/CC[C@H](OC)[C@@H](OC(N)=O)/C(C)=C/[C@H](C)[C@@H](O)[C@@H](OC)C[C@H](C)CC2=C(N)C(=O)C=C1C2=O	200 nM	–	–
CO[C@H]1C[C@H](C)CC2=C(N3CCC3)C(=O)C=C(NC(=O)/C(C)=C/CC[C@H](OC)[C@@H](OC(N)=O)/C(C)=C/[C@H](C)[C@@H]1F)C2=O	40 nM	inactive	–
CO[C@H]1/C=C\C=C(/C)C(=O)NC2=CC(=O)C(N3CCC3)=C(C[C@@H](C)C[C@H](OC)[C@H](O)[C@@H](C)/C=C(\C)[C@@H]1O)C2=O	1290 nM	–	–
COC1=C2C[C@@H](C)C[C@H](OC)[C@H](O)[C@@H](C)/C=C(\C)[C@H](OC(N)=O)[C@@H](OC)/C=C\C=C(/C)C(=O)NC(=CC1=O)C2=O	–	inactive	–
CO[C@H]1/C=C\C=C(/C)C(=O)N(CC(=O)c2ccccc2)C2=CC(=O)C(N)=C(C[C@@H](C)C[C@H](OC)[C@H](O)[C@@H](C)/C=C(\C)[C@@H]1OC(N)=O)C2=O	300 nM	–	–
CO[C@H]1/C=C\C=C(/C)C(=O)N(CC(C)=O)C2=CC(=O)C(N)=C(C[C@@H](C)C[C@H](OC)[C@H](O)[C@@H](C)/C=C(\C)[C@@H]1OC(N)=O)C2=O	830 nM	–	–
C=CCN[C@H]1[C@@H](OC)C[C@H](C)CC2=C(NC)C(=O)C=C(NC(=O)/C(C)=C/C=C\[C@H](OC)[C@@H](OC(N)=O)/C(C)=C/[C@@H]1C)C2=O	1000 nM	–	–
CO[C@H]1/C=C\C=C(/C)C(=O)N(Cc2ccccn2)C2=CC(=O)C(N)=C(C[C@@H](C)C[C@H](OC)[C@H](O)[C@@H](C)/C=C(\C)[C@@H]1OC(N)=O)C2=O	> 3100 nM	–	–
C=CCNC1=C2C[C@@H](C)C[C@H](OC)[C@H](OC(=O)NS(=O)(=O)NC(C)C)[C@@H](C)/C=C(\C)[C@H](OC(N)=O)[C@@H](OC)/C=C\C=C(/C)C(=O)NC(=CC1=O)C2=O	1070 nM	–	–
CO[C@H]1/C=C\C=C(/C)C(=O)NC2=CC(=O)C(N3CCC3)=C(C[C@@H](C)C[C@H](OC)[C@H](O)[C@@H](C)/C=C(\C)[C@@H]1/N=C(/N)S)C2=O	1700 nM	–	–
C=CCNC1=C2C[C@@H](C)C[C@H](OC)[C@@H](F)[C@@H](C)/C=C(\C)[C@H](OC(N)=O)[C@@H](OC)CC/C=C(\C)C(=O)NC(=CC1=O)C2=O	1200 nM	inactive	–
COC(=O)/C(C)=C\C=C\[C@H](OC)[C@@H](OC(N)=O)/C(C)=C/[C@H](C)[C@@H](O)[C@H](C[C@H](C)CC1=C(N2CCC2)C(O)=CC(=N)C1=O)OC	> 3200 nM	–	–
CO[C@H]1C[C@H](C)CC2=C(N3CCC3)C(=O)C=C(NC(=O)/C(C)=C/C=C\[C@H](OC)[C@@H](OC(N)=O)/C(C)=C/[C@H](C)/C1=N/O)C2=O	1100 nM	inactive	–
CO[C@H]1/C=C\C=C(/C)C(=O)N(CC(=O)c2ccc(N=[N+]=[N-])cc2)C2=CC(=O)C(N)=C(C[C@@H](C)C[C@H](OC)[C@H](O)[C@@H](C)/C=C(\C)[C@@H]1OC(N)=O)C2=O	230 nM	–	–
CO[C@H]1/C=C\C=C(/C)C(=O)NC2=CC(=O)C(N3CCC3)=C(C[C@@H](C)C[C@H](OC)[C@H](O)[C@@H](C)/C=C(\C)[C@@H]1OC(=O)C(=O)O)C2=O	1000 nM	–	–

Reference: ChEMBL document CHEMBL1128590, “erbB-2 oncogene inhibition by geldanamycin derivatives: synthesis, mechanism of action, and structure-activity relationships” (J Med Chem, 1995)
